Reference: ChEMBL document CHEMBL4350993, “Dipropargyl substituted diphenylpyrimidines as dual inhibitors of monoamine oxidase and acetylcholinesterase” (Eur J Med Chem, 2019)
Active and inactive are the calls of the source. No cut-off for these calls is given here.

How the values were obtained:
Homo sapiens = organism: Homo sapiens; assay: Selectivity index, ratio of IC50 for human recombinant microsomal MAO- A expressed in baculovirus infected BTI-TN-5B1- 4 cells using p-tyramine as substrate to IC50 for human recombinant microsomal MAO- B expressed in baculovirus infected BTI-TN-5B1- 4 cells using p-tyramine as substrate by horse radish peroxidase/Amplex red reagent based fluorescence assay
Method in brief: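 Recombinant hMAO-A (1.1 µg) or hMAO-B (7.5 µg) preincubated with inhibitor over a concentration range for 30 min at 37 °C in 0.05 M sodium phosphate, pH 7.4. Reaction started with 1 mM p-tyramine, 200 µM Amplex Red and 1 U/mL HRP (final concentrations). H₂O₂ was read by fluorescence (ex 545/em 590 nm) after 30 min dark incubation. Background without enzyme was subtracted; vehicle served as control.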

[1] = target: T1, Amine oxidase [flavin-containing] B (Homo sapiens, UniProt P27338); assay: (§1) Inhibition of human recombinant microsomal MAO-B expressed in baculovirus infected BTI-TN-5B1-4 cells assessed as reduction in production of H202 using p-tyramine as substrate incubated for 30 mins followed by substrate addition by horse radish peroxidase/Amplex red reagent based fluorescence assay; type: cell-based
T1 sequence (P27338 whole entry): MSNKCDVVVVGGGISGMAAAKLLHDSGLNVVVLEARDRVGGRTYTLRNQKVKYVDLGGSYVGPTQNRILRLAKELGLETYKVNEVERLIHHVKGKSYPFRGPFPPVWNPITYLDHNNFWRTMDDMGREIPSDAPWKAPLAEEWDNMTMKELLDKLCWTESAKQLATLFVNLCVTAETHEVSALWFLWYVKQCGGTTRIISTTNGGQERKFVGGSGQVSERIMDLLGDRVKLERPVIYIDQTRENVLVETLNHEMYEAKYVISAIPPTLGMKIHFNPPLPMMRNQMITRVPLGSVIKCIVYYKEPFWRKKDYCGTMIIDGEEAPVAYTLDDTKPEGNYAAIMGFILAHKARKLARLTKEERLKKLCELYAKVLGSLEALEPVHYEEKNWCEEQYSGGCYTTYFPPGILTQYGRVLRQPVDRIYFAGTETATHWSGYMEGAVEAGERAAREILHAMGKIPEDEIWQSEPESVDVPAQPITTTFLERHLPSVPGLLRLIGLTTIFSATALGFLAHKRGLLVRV

Acetylcholinesterase = Acetylcholinesterase (Electrophorus electricus, UniProt O42275); assay: Inhibition of electric eel AChE assessed as reduction in production of H202 using acetylcholine as substrate incubated for 15 mins followed by substrate addition by horse radish peroxidase/Amplex red reagent based fluorescence assay
[2] = target: T2, Amine oxidase [flavin-containing] A (Homo sapiens, UniProt P21397); assay: Inhibition of human recombinant microsomal MAO-A expressed in baculovirus infected BTI-TN-5B1-4 cells assessed as reduction in production of H202 using p-tyramine as substrate incubated for 30 mins followed by substrate addition by horse radish peroxidase/Amplex red reagent based fluorescence assay; type: cell-based
T2 sequence (P21397 whole entry): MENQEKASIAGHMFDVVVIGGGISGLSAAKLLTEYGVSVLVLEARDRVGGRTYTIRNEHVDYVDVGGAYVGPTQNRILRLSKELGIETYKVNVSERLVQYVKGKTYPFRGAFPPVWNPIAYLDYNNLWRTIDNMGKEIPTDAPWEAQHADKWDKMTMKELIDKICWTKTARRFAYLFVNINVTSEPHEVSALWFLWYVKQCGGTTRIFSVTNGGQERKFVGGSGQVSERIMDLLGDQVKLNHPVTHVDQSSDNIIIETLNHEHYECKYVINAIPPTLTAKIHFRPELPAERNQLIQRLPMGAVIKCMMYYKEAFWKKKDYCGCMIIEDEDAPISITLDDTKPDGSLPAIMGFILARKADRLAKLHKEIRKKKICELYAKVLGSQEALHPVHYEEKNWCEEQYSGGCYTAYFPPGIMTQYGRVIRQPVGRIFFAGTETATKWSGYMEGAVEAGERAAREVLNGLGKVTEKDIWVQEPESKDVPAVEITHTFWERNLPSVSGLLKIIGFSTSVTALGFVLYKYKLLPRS

SH-SY5Y [3] = assay: Inhibition of ROS generation in human SH-SY5Y cells at 5 uM measured after 24 hrs by DCF-DA dye based fluorescence assay relative to control; type: functional
Method in brief: (§2)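 SH-SY5Y cells, about 10,000/well, grown 24 h in DMEM/F-12 with 10% FBS, horse serum and 1% penicillin. Washed with PBS, then exposed to compound without FBS for 24 h (1, 5, 25 μM). Rinsed three times in PBS, loaded with H2DCF-DA (50 μM) for 30 min at 37 °C, rinsed again. Fluorescence read at ex 478 / em 518 nm.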

SH-SY5Y [4] = assay: Neuroprotective activity against 6-OHDA induced toxicity in human SH-SY5Y cells assessed as cell viability at 1 uM preincubated for 4 hrs followed by 6-OHDA addition and measured after 24 hrs by MTT assay (reference value: 48.52 %); type: functional; conditions: read-out: Activity
SH-SY5Y [5] = assay: Neuroprotective activity against 6-OHDA induced toxicity in human SH-SY5Y cells assessed as cell viability at 25 uM preincubated for 4 hrs followed by 6-OHDA addition and measured after 24 hrs by MTT assay (reference value: 48.52 %); type: functional; conditions: read-out: Activity
[6] = Metal chelating activity of the compound assessed as formation of Fe2+ complex at 50 uM by UV-vis spectrophotometric analysis
Method in brief: (§3)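 Absorption spectra recorded by UV–vis spectrophotometry for compound alone (50 μM final) and with CuSO₄, FeSO₄ or FeCl₃ (50 μM final); chelation judged from spectral change.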

[7] = Octanol/water partition coefficient, logP of compound; type: physicochemical
[8] = target: Acetylcholinesterase (Electrophorus electricus) (UniProt O42275); assay: Reversible inhibition of electric eel AChE assessed as recovery of enzyme activity at 0.1 times IC50 using acetylcholine as substrate relative to control
[9] = target: Acetylcholinesterase (Electrophorus electricus) (UniProt O42275); conditions: at 1 to 5 µM
SH-SY5Y [10] = assay: Neuroprotective activity against 6-OHDA induced toxicity in human SH-SY5Y cells assessed as cell viability at 5 uM preincubated for 4 hrs followed by 6-OHDA addition and measured after 24 hrs by MTT assay (reference value: 48.52 %); type: functional; conditions: read-out: Activity
[11] = Cytotoxicity against human SH-SY5Y cells assessed as cell viability at 25 uM measured after 24 hrs by MTT assay relative to control; type: cell-based; conditions: read-out: Activity
Method in brief: (§4)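 SH-SY5Y cells, about 10,000/well, grown 24 h in DMEM/F-12 with 10% FBS, horse serum and 1% penicillin. Exposed to compound at 1, 5 or 25 μM for 24 h, serum-free, at 37 °C, 5% CO2. MTT added, 4 h at 37 °C, formazan dissolved in DMSO, OD read at 595 nm. Viability expressed relative to control.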

[12] = target: Acetylcholinesterase (Electrophorus electricus) (UniProt O42275); assay: Reversible inhibition of electric eel AChE assessed as recovery of enzyme activity at 10 times IC50 using acetylcholine as substrate relative to control
[13] = Cytotoxicity against human SH-SY5Y cells assessed as cell viability at 5 uM measured after 24 hrs by MTT assay relative to control; type: cell-based; conditions: read-out: Activity; method in brief: as §4
[14] = target: Acetylcholinesterase (Electrophorus electricus) (UniProt O42275); assay: Reversible inhibition of electric eel AChE assessed as recovery of enzyme activity at 100 times IC50 using acetylcholine as substrate relative to control
SH-SY5Y [15] = assay: Inhibition of ROS generation in human SH-SY5Y cells at 1 uM measured after 24 hrs by DCF-DA dye based fluorescence assay relative to control; type: functional; method in brief: as §2
SH-SY5Y [16] = assay: Inhibition of ROS generation in human SH-SY5Y cells at 25 uM measured after 24 hrs by DCF-DA dye based fluorescence assay relative to control; type: functional; method in brief: as §2
[17] = Cytotoxicity against human SH-SY5Y cells assessed as cell viability at 1 uM measured after 24 hrs by MTT assay relative to control; type: cell-based; conditions: read-out: Activity; method in brief: as §4
[18] = target: Acetylcholinesterase (Electrophorus electricus) (UniProt O42275); assay: Reversible inhibition of electric eel AChE assessed as recovery of enzyme activity at IC50 using acetylcholine as substrate relative to control
[19] = Metal chelating activity of the compound assessed as formation of Cu2+ complex at 50 uM by UV-vis spectrophotometric analysis; method in brief: as §3
[20] = Metal chelating activity of the compound assessed as formation of Fe3+ complex at 50 uM by UV-vis spectrophotometric analysis; method in brief: as §3
[21] = target: T2, Amine oxidase [flavin-containing] A; assay: as §1, with “MAO- A” for “MAO-B”, “BTI-TN-5B1- 4” for “BTI-TN-5B1-4”, “H202 at 50 uM” for “H202”; conditions: 0.5 h
Method in brief: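 Recombinant hMAO-A (1.1 µg protein) preincubated 30 min at 37 °C with test compound in 0.05 M sodium phosphate, pH 7.4. Reaction started with (final) 200 µM Amplex Red, 1 U/mL HRP and 1 mM p-tyramine. After 30 min in the dark, H2O2 read by fluorescence (ex 545/em 590 nm) at 37 °C. Background without enzyme subtracted; vehicle control.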

Chain of Acetylcholinesterase (O42275 whole entry): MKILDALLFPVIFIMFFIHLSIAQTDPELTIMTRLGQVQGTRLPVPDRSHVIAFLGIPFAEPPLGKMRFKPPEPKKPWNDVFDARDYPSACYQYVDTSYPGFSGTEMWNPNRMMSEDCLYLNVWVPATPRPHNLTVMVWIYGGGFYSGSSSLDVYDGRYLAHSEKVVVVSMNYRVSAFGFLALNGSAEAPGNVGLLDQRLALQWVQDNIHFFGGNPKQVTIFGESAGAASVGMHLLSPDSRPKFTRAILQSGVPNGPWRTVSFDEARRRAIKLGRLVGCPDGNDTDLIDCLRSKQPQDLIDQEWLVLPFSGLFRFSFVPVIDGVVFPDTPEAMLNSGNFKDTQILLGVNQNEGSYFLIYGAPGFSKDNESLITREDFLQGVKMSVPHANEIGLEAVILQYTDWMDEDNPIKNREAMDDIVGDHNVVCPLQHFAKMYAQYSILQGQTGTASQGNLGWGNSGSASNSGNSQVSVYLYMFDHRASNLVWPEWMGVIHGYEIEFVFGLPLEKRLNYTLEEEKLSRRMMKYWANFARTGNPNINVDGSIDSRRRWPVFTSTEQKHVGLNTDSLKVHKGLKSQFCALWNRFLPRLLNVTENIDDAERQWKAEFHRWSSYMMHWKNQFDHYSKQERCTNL
Chain of Acetylcholinesterase (Electrophorus electricus) (O42275 24-633 limits assumed): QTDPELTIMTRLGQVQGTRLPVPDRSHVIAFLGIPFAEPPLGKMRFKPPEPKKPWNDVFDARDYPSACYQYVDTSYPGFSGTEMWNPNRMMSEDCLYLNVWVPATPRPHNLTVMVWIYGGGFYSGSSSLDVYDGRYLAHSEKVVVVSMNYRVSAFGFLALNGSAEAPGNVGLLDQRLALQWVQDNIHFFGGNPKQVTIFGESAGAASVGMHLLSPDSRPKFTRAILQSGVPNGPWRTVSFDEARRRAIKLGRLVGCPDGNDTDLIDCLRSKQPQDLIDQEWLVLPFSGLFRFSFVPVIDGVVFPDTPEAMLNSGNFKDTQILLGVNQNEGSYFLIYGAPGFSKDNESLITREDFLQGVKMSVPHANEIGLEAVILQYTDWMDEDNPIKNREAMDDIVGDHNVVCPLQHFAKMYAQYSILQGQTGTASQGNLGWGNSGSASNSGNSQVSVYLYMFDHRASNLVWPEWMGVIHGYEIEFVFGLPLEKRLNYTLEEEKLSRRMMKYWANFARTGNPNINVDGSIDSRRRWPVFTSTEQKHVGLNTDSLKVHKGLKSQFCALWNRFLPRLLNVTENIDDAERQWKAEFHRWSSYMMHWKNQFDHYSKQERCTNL

SMILES | Ratio IC50 (Homo sapiens) | IC50 [1] [µM] | IC50 (Acetylcholinesterase) [µM] | IC50 ([2]; read-out: IC50) [µM] | inhibition at 50 µM [21] [%] | IC50 ([2]; bti-tn-5b1-4) | also measured
C#CCOc1ccc(-c2cc(-c3ccc(OCC#C)cc3)nc(C)n2)cc1 | 4.4 | 7.83 | 1.76 | 34.1 |  |  | 
C#CCOc1ccc(-c2cc(-c3cccc(OCC#C)c3)nc(N)n2)cc1 | 16.1 | 1.49 | 1.74 | 24.1 |  |  | inhibition at 5 µM (SH-SY5Y [3]): 47.2%; viability at 1 µM (SH-SY5Y [4]): 60.5%; viability at 25 µM (SH-SY5Y [5]): 52.3%; Activity [6]: inactive; logP [7]: 4.51; inhibition [8]: 82.8%; inhibition [9]: Active; viability at 5 µM (SH-SY5Y [10]): 59.5%; viability at 24 h, 25 µM [11]: 69.2%; inhibition [12]: 12.3%; viability at 24 h, 5 µM [13]: 79.6%; inhibition [14]: 7.35%; inhibition at 1 µM (SH-SY5Y [15]): 68.3%; inhibition at 25 µM (SH-SY5Y [16]): 41%; viability at 24 h, 1 µM [17]: 87.3%; inhibition [18]: 41.8%; Activity [19]: inactive; Activity [20]: inactive
C#CCOc1ccc(-c2cc(-c3ccc(OCC#C)cc3)nc(-c3ccccc3)n2)cc1 | 2.1 | 12.3 | 7.53 | 25.6 |  |  | 
C#CCOc1ccc(-c2cc(-c3ccc(OCC#C)c(OCC)c3)nc(-c3ccccc3)n2)cc1 | > 2 | 29 | 6.94 |  | < 50 | Not Active | 
C#CCOc1ccccc1-c1cc(-c2ccccc2OCC#C)nc(N)n1 | > 5 | 11.1 | 5.19 |  | < 50 | Not Active | 
C#CCOc1ccc(-c2cc(-c3ccc(OCC#C)cc3)nc(N)n2)cc1 | 9.7 | 3.3 | 1.35 | 32.1 |  |  | inhibition at 5 µM (SH-SY5Y [3]): 30%; viability at 1 µM (SH-SY5Y [4]): 66.6%; viability at 25 µM (SH-SY5Y [5]): 53.6%; Activity [6]: inactive; logP [7]: 4.52; inhibition [8]: 66.5%; viability at 5 µM (SH-SY5Y [10]): 62.4%; viability at 24 h, 25 µM [11]: 72.6%; inhibition [12]: 10.2%; viability at 24 h, 5 µM [13]: 73%; inhibition [14]: 3.4%; inhibition at 1 µM (SH-SY5Y [15]): 89.8%; inhibition at 25 µM (SH-SY5Y [16]): 25.9%; viability at 24 h, 1 µM [17]: 79%; inhibition [18]: 42.4%; Activity [19]: inactive; Activity [20]: inactive
C#CCOc1ccc(-c2cc(-c3ccc(OCC#C)c(OC)c3)nc(C)n2)cc1 | 1.2 | 21.1 | 5.92 | 25 |  |  | 
C#CCOc1cccc(-c2cc(-c3cccc(OCC#C)c3)nc(N)n2)c1 | > 3 | 22.1 | 6.99 |  | < 50 | Not Active | 
C#CCOc1ccc(-c2cc(-c3ccccc3OCC#C)nc(-c3ccccc3)n2)cc1 | 1.5 | 14.4 | 7.25 | 22 |  |  | 
